Values belong to the molecule of their own block, whether it stands above or below them.
Columns and labels:
[1] = Photophysical study: fluorescence spectra and quantum yields; type: physicochemical; details: for solvatochromism Δmaxλem: various solvents, 50 μM
zebrafish larvae [2] = experiment: Chalcone 18 alone in 72 hpf larvae, confocal imaging; type: in vivo, zebrafish (Danio rerio)
chemokine CXCL12a = details: 10 μM, zebrafish model ref [56]; cited from earlier work
neutrophil granules = details: ref column Ref. of Table 1 ([5], [8], [9], [42], [60], [61], [65], [75]–[93]); cited from earlier work
[3] = log D7.4 partition coefficient, n-octanol / pH 7.4 PBS; type: physicochemical; details: from log D7.4 values
Method in brief: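 Partition coefficients were measured between n-octanol and pH 7.4 phosphate-buffered saline at 20 °C, alongside reference chalcones.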

[4] = pKa prediction with ACD software; details: from predicted pKa 3.97
[5] = biological target: bovine serum albumin (BSA) (Bos taurus, UniProt P02769); experiment: Protein-dependent fluorogenesis: titration of HAB with BSA in TRIS buffer; type: binding
Method in brief: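 Probe at 50 μM in Tris buffer (Tris·HCl 10 mM, pH 7.0, NaCl 100 mM, MgCl2 5 mM) was titrated with BSA. Emission spectra were recorded at 360 nm excitation over 0–1 mg mL−1 BSA and at 420 nm excitation over 1–10 mg mL−1. Fluorescence turn-on was taken at 420 nm excitation with 10 mg ml−1 BSA.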

[6] = system: zebrafish neutrophil granules; experiment: HAB labeling of live zebrafish embryos and larvae, confocal imaging; type: in vivo, zebrafish (Danio rerio)
Method in brief: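 Wild-type AB or transgenic embryos/larvae (24 hpf to 6 dpf, 28.5 °C staging) were incubated 1 h in the dark at room temperature with probe at 10 μM in Volvic water, from a 10 mM DMSO stock; controls got 0.1% DMSO. For equilibrium imaging, larvae were anaesthetised (tricaine) and mounted in 1% low-melt agarose with probe. For diffusion imaging, larvae were washed and mounted probe-free. Confocal imaging was done at 23–26 °C: excitation 488 nm, emission 550–650 nm.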

Caenorhabditis elegans = experiment: HAB labeling of live Caenorhabditis elegans; details: in vivo
zebrafish larvae [7] = experiment: Toxicity in live zebrafish larvae; type: in vivo, zebrafish (Danio rerio); details: up to 48 h incubation
[8] = system: live primary human neutrophils; experiment: HAB labeling of live human primary neutrophils; type: cell-based; details: 10 μM
Method in brief: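 Neutrophils were purified from human blood: plasma removal, dextran sedimentation of red cells, then a 51–42% Percoll gradient. Remaining red cells were cleared with CD235a beads. Cells went into RPMI/10 mM Hepes at 2 × 10^6 per mL and adhered 20 min at room temperature in glass-bottom dishes. Medium was replaced with probe at 1, 5 or 10 μM in RPMI/Hepes, followed by live confocal fluorescence and DIC imaging.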

[9] = system: lymphocytes, monocytes, erythrocytes and thrombocytes (platelets); experiment: HAB labeling of other human blood cell populations; type: cell-based; details: 10 μM, same conditions as purified neutrophils
Method in brief: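 PBMC were taken from the top layer of the Percoll gradient used for neutrophil purification. Live lymphocytes, erythrocytes, monocytes and thrombocytes were imaged by confocal fluorescence and DIC with probe at 10 μM, using the same settings as for the neutrophils.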

myeloperoxidase = experiment: HAB labeling in myeloperoxidase knock-out; type: in vivo, zebrafish (Danio rerio); details: spotless mutant strain, equilibrium conditions

bovine serum albumin (BSA), sequence (P02769 25-607): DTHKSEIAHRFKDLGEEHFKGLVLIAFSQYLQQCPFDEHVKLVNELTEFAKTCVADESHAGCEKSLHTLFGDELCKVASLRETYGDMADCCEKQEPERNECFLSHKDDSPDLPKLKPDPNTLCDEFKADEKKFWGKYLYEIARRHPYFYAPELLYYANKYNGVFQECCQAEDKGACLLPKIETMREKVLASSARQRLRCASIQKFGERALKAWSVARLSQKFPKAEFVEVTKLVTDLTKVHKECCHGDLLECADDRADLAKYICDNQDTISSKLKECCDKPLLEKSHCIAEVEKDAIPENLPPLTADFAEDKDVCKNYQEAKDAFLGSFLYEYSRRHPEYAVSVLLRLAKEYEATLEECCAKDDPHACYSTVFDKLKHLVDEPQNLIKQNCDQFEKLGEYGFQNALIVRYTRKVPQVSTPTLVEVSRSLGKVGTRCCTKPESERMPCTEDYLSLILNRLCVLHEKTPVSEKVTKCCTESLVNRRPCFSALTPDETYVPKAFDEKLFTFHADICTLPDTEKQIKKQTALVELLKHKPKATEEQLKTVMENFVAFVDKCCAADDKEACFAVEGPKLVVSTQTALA

- solvatochromism Δmaxλem [1]: ~140 nm
SMILES: Nc1cccc2ccc(/C=C/C(=O)c3ccccc3)cc12 [Compound 6, (E)-3-(8-aminonaphthalen-2-yl)-1-phenylprop-2-en-1-one]

- cytopermeability (zebrafish larvae [2]; even at high concentration): not cytopermeable
SMILES: COc1cc(/C=C/C(=O)c2ccc(Cl)cc2)ccc1O [Compound 18, 4-hydroxy-3-methoxy-4′-chlorochalcone]
- type of staining (zebrafish larvae [2]; 100 μM, 72 hpf larvae): interstitial histological labeling
- fluorescence of 18 alone in larvae (zebrafish larvae [2]; 100 μM, 72 hpf larvae, excitation 488 nm): green-yellow fluorescence
- biological effects as inhibitor of CXCL12a (chemokine CXCL12a): moderate biological effects
- fluorescent detection by GFP filters (chemokine CXCL12a): not fluorescently detected

SMILES: COC(=O)c1ccccc1C1c2ccc(N)cc2Oc2cc(N)ccc21 [Dihydrorhodamine 123]
- Histopermeability for live animal imaging (neutrophil granules): No (in vitro only)

SMILES: Nc1cccc2ccc(/C=C/C(=O)c3ccc(O)cc3)cc12 [HAB, (E)-3-(8-aminonaphthalen-2-yl)-1-(4-hydroxyphenyl)prop-2-en-1-one]
- fold more hydrophilic than 4′-deshydroxy congener 6 [3]: 2 fold
- basicity, fold lower than that of acidotropic amines [4]: about 10^5 fold
- fold higher quantum yield than 5-amino regioisomer 12 ([1]; toluene): ca. 20 fold
- solvatochromism Δmaxλem [1]: ~140 nm
- bathochromic shift Δλem upon binding to BSA [5]: 133 nm
- bathochromic shift Δλex upon binding to BSA [5]: 60 nm
- fluorescence turn-on (FTO) upon binding to BSA ([5]; excitation 420 nm, BSA 10 mg ml^–1, HAB 50 μM): 21.5
- compartment labeled within neutrophils ([6]; 10 μM, 72 hpf larvae, confocal plus DIC): co-localize with neutrophil granules
- developmental stage at which labeling first appeared ([6]; 10 μM, 60 min, ventral tail of embryo): 32 hpf
- co-localization with macrophages ([6]; 10 μM, Tg(mfap4:mCherry-F) 72 hpf larvae): did not co-localize
- co-localization with neutrophils ([6]; 10 μM, Tg(mpx:GAL4/UAS-E1b:nsfB-mCherry) 72 hpf larvae): perfectly colocalized with all neutrophils
- HAB labeling after or before formaldehyde fixation ([6]; 1 or 4% formaldehyde, two hours, room temperature): failed to detect HAB labeling
- microscopic visualization in C. elegans (Caenorhabditis elegans): could not be microscopically visualized
- toxicity of HAB (zebrafish larvae [7]): absence of toxicity
- labeling of activated neutrophils [8]: intense labeling of cells at the level of subcellular granular structures
- labeling of non-activated neutrophils [8]: intense but diffuse fluorescent labeling
- labeling of lymphocytes, monocytes, erythrocytes and thrombocytes [9]: weakly to faintly labeled
- labeling in myeloperoxidase knock-out larvae (myeloperoxidase): qualitatively and quantitatively indistinguishable from wild-type larvae

SMILES: Nc1cccc2c(=O)[nH][nH]c(=O)c12 [Luminol]
- Histopermeability for live animal imaging (neutrophil granules): No (in vitro only)

SMILES: CC1(C)Nc2cccc3c(N=Nc4ccc(N=Nc5ccccc5)c5ccccc45)ccc(c23)N1 [Sudan Black B]
- Histopermeability for live animal imaging (neutrophil granules): No (FA fixation in vivo)
